M4 ag: agonists of human muscarinic M4 receptor (CHRM4) | 0.14% of 360,000 active | CHO-K1 hM4/Gqi5, Fluo-8 calcium fluorescence; vehicle 0%, full acetylcholine response 100% | activation, % at 3 µM | AID 624127;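 active = activation above the run mean over all test wells plus 3 SD, cut at about 32% in these data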;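 also: peak over basal fluorescence ratio per well then scaled between controls; 0% = DMSO wells and 100% = acetylcholine at EC100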
M4 antag: blocks acetylcholine activation of human M4 receptor; P08173; CHO-hM4 cells, ACh EC80, Fluo-8 calcium fluorescence; inhibition, % at 3 µM; 0.73% of 360,000 active; AID 624125;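 active = inhibition above its plate's cutoff, the mean inhibition of sample wells plus 3 SD, cut at about 27% in these data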;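 also: 0% = acetylcholine EC80 with DMSO and 100% = DMSO without agonist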
M5 ag: CHRM5 agonism in calcium assay; 0.19% of 360,000 active; CHO-K1 hM5 cells, Fluo-8 calcium fluorescence; 0% DMSO wells, 100% maximal acetylcholine response; activation, % at 3 µM; AID 624037;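 active = activation above the run's mean over test compounds plus 3 SD, cut at about 23% in these data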;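 also: signal is peak over basal fluorescence ratio across the kinetic read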
Target sequence (P08912 whole entry, looked up): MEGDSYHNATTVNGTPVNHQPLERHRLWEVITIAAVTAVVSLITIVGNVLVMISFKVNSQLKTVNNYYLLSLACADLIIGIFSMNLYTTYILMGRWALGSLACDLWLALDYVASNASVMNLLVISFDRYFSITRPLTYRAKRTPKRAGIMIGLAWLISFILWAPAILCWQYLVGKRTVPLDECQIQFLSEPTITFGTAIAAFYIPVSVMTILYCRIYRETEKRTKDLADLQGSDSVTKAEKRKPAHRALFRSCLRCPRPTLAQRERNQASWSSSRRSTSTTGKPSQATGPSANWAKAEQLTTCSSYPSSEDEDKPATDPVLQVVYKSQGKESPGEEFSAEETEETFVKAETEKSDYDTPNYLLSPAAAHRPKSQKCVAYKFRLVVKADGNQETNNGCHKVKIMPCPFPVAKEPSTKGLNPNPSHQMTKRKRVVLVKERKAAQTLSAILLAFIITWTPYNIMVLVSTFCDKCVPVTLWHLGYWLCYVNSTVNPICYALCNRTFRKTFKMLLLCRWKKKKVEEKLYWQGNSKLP
CHRM5 PAM: CHRM5 positive allosteric modulation. P08912. CHO-K1 hM5, Fluo-8 calcium, ACh EC20 PAM; 0% = ACh EC20, 100% = ACh EC100. activation, % at 3 µM. 0.3% of 360,000 active. AID 624038;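 active = activation above the run cutoff, the mean activation of all test compounds plus 3 SD, cut at about 18% in these data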
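System – CHO-K1 hM5 cells · Compound – 3 µM, single dose · Incubation – compound preincubation 140 s before EC20 acetylcholine addition · Technique – Fluo-8 calcium fluorescence · Measure – Max/basal fluorescence ratio as % of EC20–EC100 ACh window · Benchmarks – low control EC20 acetylcholine (0%), high control EC100 acetylcholine (100%) · Replication – singlicate, one well per test compound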
M5 antag: antagonists of human muscarinic M5 receptor (CHRM5) | 0.59% of 360,000 active | inhibition, % at 3 µM | CHO-hM5 cells, Fluo-8 calcium fluorescence, ACh EC80;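 active = inhibition above a per-plate cutoff, the mean of that plate's test compounds plus 3 SD, cut at about 27% in these data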;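 also: 0% = acetylcholine EC80 with DMSO and 100% = DMSO without agonist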
CHRM4 PAM: CHRM4 positive allosteric modulation; AID 624126; CHO-K1 hM4/Gqi5, Fluo-8 calcium fluorescence, ACh EC20; 0% = ACh EC20, 100% = maximal ACh; activation, % at 3 µM; 0.4% of 360,000 active; P08173;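 active = activation above its plate's cutoff, the mean activation of sample wells plus 3 SD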
Numbers without * were called inactive; ! = a repeat was not active. This is a sample that favours compounds with a hit; in the whole collection about 1.9% have one here.

O=C(Cc1cccc(NC(=O)C2CCCN(C(=O)C3CCCC3)C2)c1)Nc1cccc(C(=O)N2CCOCC2)c1 (stereo unspecified) was read as M4 ag 1, M4 antag 1, M5 ag 0, CHRM5 PAM -4, M5 antag 4 and CHRM4 PAM 1.
`CC(=O)N1c2ccc(S(=O)(=O)N3CCCC(C(=O)Nc4ccc(F)cc4)C3)cc2CC1C` (stereo unspecified) gave M4 ag 9, M4 antag -4, M5 ag 3, CHRM5 PAM -15, M5 antag 9 and CHRM4 PAM -2.
For Cc1ccccc1N1C(=O)c2cccc3c(N(C)CCO)ccc(c23)C1=O the results were M4 ag 17, M4 antag 12, M5 ag 18, CHRM5 PAM -7, M5 antag 15 and CHRM4 PAM -3.
Cc1cc(N2CCCC2)ccc1/C=C1\NC(=S)N(C)C1=O was read as M4 ag 13, M4 antag 9, M5 ag 42*, CHRM5 PAM -9, M5 antag 7 and CHRM4 PAM -11.
Screening CC(=O)Nc1ccc(C(=O)COC(=O)CN2C(=O)NC3(CCCCC3C)C2=O)cc1 (stereo unspecified) returned M4 ag 0, M4 antag -1, M5 ag 2, CHRM5 PAM -3, M5 antag 5 and CHRM4 PAM 10.
For O=[N+]([O-])c1c(NCCCO)cc(Sc2nc3ccccc3s2)c2nonc12 the results were M4 ag 16, M4 antag 75*, M5 ag 0, CHRM5 PAM -16, M5 antag 32* and CHRM4 PAM -16.
O=C(CCCN1C(=O)c2ccccc2C1=O)Nc1ccc(S(=O)(=O)N2CCOCC2)cc1 was read as M4 ag 2, M4 antag 28*, M5 ag -4, CHRM5 PAM -6, M5 antag 7 and CHRM4 PAM 11.
COc1ccc(NC(=O)CN(C)C(=O)c2ccccc2Sc2ncnc3sc(C)c(C)c23)cc1 was read as M4 ag 17, M4 antag 2, M5 ag 1, CHRM5 PAM -20, M5 antag 16 and CHRM4 PAM -7.
CC[n+]1c(C)sc2c(C)cc(C)cc21 was read as M4 ag -1, M4 antag 4, M5 ag 14, CHRM5 PAM 27*, M5 antag -6 and CHRM4 PAM -3.
For CCCCn1nnnc1C(c1cccs1)N1CCN(C/C=C/c2ccccc2)CC1 (stereo unspecified) the results were M4 ag 0, M4 antag 5, M5 ag -8, CHRM5 PAM -22, M5 antag 24 and CHRM4 PAM -12.
For COc1ccc(N(C)S(=O)(=O)c2cccc(C(=O)OCC(=O)c3c(N)n(C)c(=O)n(C)c3=O)c2)cc1 the results were M4 ag 31, M4 antag 38*, M5 ag 5, CHRM5 PAM -40, M5 antag 19 and CHRM4 PAM -16.
For CCOc1ccc(NC(=O)C2CCN(S(C)(=O)=O)CC2)cc1 the results were M4 ag 1, M4 antag -1, M5 ag 4, CHRM5 PAM 4, M5 antag -16 and CHRM4 PAM 5.
Screening COc1ccccc1N1CCN(C(=O)c2cn(Cc3ccccc3)nc2-c2cccnc2)CC1 returned M4 ag 10, M4 antag -6, M5 ag 29*, CHRM5 PAM -10, M5 antag -3 and CHRM4 PAM 14.
Screening CCCCCCc1nc2ccccc2c(=O)n1N returned M4 ag 11, M4 antag 8, M5 ag -1, CHRM5 PAM -12, M5 antag 10 and CHRM4 PAM -11.
Screening Cc1ccccc1-n1c(SCC(=O)N2CCCC2)nnc1-c1ccccn1 returned M4 ag 1, M4 antag -4, M5 ag 2, CHRM5 PAM 19*, M5 antag -21 and CHRM4 PAM 6.
For Cc1ccc(O)c(NC(=O)c2cc(-c3ccccc3Cl)on2)c1 the results were M4 ag 0, M4 antag 4, M5 ag -8, CHRM5 PAM -9, M5 antag 28* and CHRM4 PAM -6.
For CN(C)c1ccc(-c2csc(C(O)c3cccc(Cl)c3)n2)cc1 (stereo unspecified) the results were M4 ag 47*, M4 antag 17, M5 ag 7, CHRM5 PAM -21, M5 antag 19 and CHRM4 PAM -13.
For C=CCN1C(=O)C2(OCCCO2)c2cc(C)ccc21 the results were M4 ag 1, M4 antag 0, M5 ag 2, CHRM5 PAM 20*, M5 antag -3 and CHRM4 PAM -2.
For O=C1Cc2ccccc2C(=O)N1 the results were M4 ag 2, M4 antag 5, M5 ag 5, CHRM5 PAM -12, M5 antag 2 and CHRM4 PAM 4.
For COc1ccc(CCNC/C=C/c2ccccc2)cc1 the results were M4 ag 3, M4 antag 6, M5 ag -20, CHRM5 PAM 0, M5 antag 10 and CHRM4 PAM -7.
For O=C(NNC(=O)C1CCN(S(=O)(=O)c2cccc(C(F)(F)F)c2)CC1)C1CC1 the results were M4 ag 1, M4 antag -5, M5 ag -4, CHRM5 PAM -4, M5 antag -3 and CHRM4 PAM 5.
CNc1cncc(-c2ccc(CN(C)C)cc2)n1 was read as M4 ag 0, M4 antag -6, M5 ag 0, CHRM5 PAM 0, M5 antag 0 and CHRM4 PAM -3.
For CC(C)C[C@H]1CN(CCCC[C@@H]2CNC(=O)C(=O)N2CC2CCCCC2)C(=O)C(=O)N1CCC1CCCCC1 the results were M4 ag 1, M4 antag 5, M5 ag 1, CHRM5 PAM -1, M5 antag -1 and CHRM4 PAM 10.
`Clc1cccc(Cl)c1/C=N/Nc1c(Cl)cncc1Cl` gave M4 ag 0, M4 antag 4, M5 ag 5, CHRM5 PAM 28*, M5 antag -15 and CHRM4 PAM -1.
For CCCCCCCCCC[n+]1cccc2c3ccccc3ccc21 the results were M4 ag 5, M4 antag 58*, M5 ag -9, CHRM5 PAM -30, M5 antag 46* and CHRM4 PAM -23.
Screening CC(=O)c1cccc(NC(=O)C2Cc3c(-c4cccc(F)c4)ccnc3O2)c1 (stereo unspecified) returned M4 ag 21, M4 antag -4, M5 ag 5, CHRM5 PAM -14, M5 antag 7 and CHRM4 PAM -12.

Assay outcomes: PubChem BioAssay, The Scripps Research Institute Molecular Screening Center
